Calls of active or inactive are those of the source. The calls are words filed in the database; no cut-off is given here.
Key:
HT-29 [1] = assay: Induction of ROS generation in human HT-29 cells at 30 uM by CM-H2DCFDA staining-based fluorescence assay; format: functional, cell-based
Procedure, shortened: (§1)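 HT-29 (15 000 cells/well) loaded with 50 μM CM-H2DCFDA in PBS for 30 min at 37 °C, washed, then 60 min in phenol red-free DMEM/F-12. 30 μM compound added alone or with NAC 1 mM, GSH 2.5 mM, D3T 25 μM, α-tocopherol 50 μM or ascorbic acid 500 μM. Fluorescence 485/530 nm read kinetically at 37 °C for 22 h; area under curve; means ± SEM, n = 7.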

HT-29 [2] = assay: Downregulation of CDK4 expression in human HT-29 cells at 10 uM after 48 hrs by immunoblotting method; format: functional, cell-based
Procedure, shortened: (§2)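 HT-29 exposed to 10 μM for 48 h; whole-cell lysates immunoblotted for the indicated proteins (total and cleaved PARP for the apoptosis line).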

HT-29 [3] = assay: Induction of apoptosis in human HT-29 cells assessed as increase in cleaved caspase 3 at 30 uM after 6 hrs by DAPI staining-based fluorescence microscopy; format: functional, cell-based
Procedure, shortened: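 HT-29 on coverslips treated 30 μM for 6 h, fixed in 4% formaldehyde, permeabilized with 0.3% Triton X-100, blocked in goat serum. Anti-cleaved caspase 3 (1:200) overnight at 4 °C, then Alexa Fluor 488 secondary (1:1000) 1 h. DAPI counterstain; imaged by fluorescence microscopy.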

HT-29 [4] = assay: Downregulation of CDK2 expression in human HT-29 cells at 10 uM after 48 hrs by immunoblotting method; format: functional, cell-based; procedure, shortened: as §2
HT-29 [5] = assay: Induction of cell cycle arrest in human HT-29 cells assessed as accumulation at G2/M phase at 10 uM by flow cytometry (reference value: 21%); format: functional
HT-29 [6] = assay: Induction of apoptosis in human HT-29 cells assessed as increase in caspase 8 activity at 30 uM after 2 hrs by luminescent assay relative to control; format: functional
Procedure, shortened: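 HT-29 cells exposed to compound 2 h; effector/initiator caspase enzymatic activity measured by luminescent assays, normalized to control treatment; means ± SEM, n = 4.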

HT-29 [7] = assay: Induction of apoptosis in human HT-29 cells assessed as mitochondrial membrane depolarization after 5 mins by JC-1 dye-based fluorescence assay; format: functional, cell-based; conditions: HT-29, 5 min
Procedure, shortened: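 HT-29 (40 000 cells/well) treated with concentration series for 5 min at 37 °C, then JC-1 added for a further 10 min and washed. Red (560/590 nm) to green (485/520 nm) fluorescence ratio taken as ΔΨm; variable-slope fit for IC50; means ± SD, n = 4.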

HT-29 [8] = assay: Induction of apoptosis in human HT-29 cells assessed as cleaved PARP level at 10 uM after 48 hrs; format: functional, cell-based; procedure, shortened: as §2
HT-29 [9] = assay: Induction of apoptosis in human HT-29 cells at 30 uM after 24 hrs by annexin V-FLUOS/propidium iodide staining-based flow cytometry in presence of alpha-tocopherol; format: functional, cell-based
Procedure, shortened: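 HT-29 cells co-incubated 24 h with 30 μM compound and antioxidant: glutathione 2.5 mM, α-tocopherol 50 μM, or ascorbic acid 500 μM. Phosphatidylserine externalization measured by annexin V-FLUOS/propidium iodide staining and flow cytometry. Means ± SEM, n = 3.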

HT-29 [10] = assay: Downregulation of CDK6 expression in human HT-29 cells at 10 uM after 48 hrs by immunoblotting method; format: functional, cell-based; procedure, shortened: as §2
[11] = molecular target: T1, Peroxisome proliferator-activated receptor gamma (Homo sapiens, UniProt P37231); assay: Competitive binding affinity to PPARgamma (unknown origin) by TR-FRET assay
T1 sequence (P37231 whole entry): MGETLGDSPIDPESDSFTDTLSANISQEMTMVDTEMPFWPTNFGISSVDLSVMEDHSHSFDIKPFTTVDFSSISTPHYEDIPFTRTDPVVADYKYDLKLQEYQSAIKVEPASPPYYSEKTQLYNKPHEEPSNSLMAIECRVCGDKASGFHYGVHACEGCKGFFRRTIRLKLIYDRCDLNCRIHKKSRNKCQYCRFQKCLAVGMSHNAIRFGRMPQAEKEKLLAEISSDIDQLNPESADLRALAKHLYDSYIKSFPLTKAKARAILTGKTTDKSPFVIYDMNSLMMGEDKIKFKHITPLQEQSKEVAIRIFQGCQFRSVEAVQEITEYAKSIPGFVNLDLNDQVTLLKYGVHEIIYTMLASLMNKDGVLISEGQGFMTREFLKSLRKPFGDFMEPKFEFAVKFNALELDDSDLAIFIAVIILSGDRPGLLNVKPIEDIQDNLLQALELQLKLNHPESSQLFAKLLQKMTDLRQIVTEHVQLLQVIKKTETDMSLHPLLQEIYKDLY

HT-29 [12] = assay: Antiproliferative activity against human HT-29 cells assessed as cellular DNA content at 20 uM after 48 hrs by CyQUANT NF fluorescence assay in presence of alpha-tocopherol; format: functional, cell-based
Procedure, shortened: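 HT-29 given concentration series of test compound with or without antioxidant (NAC 1 mM, GSH 2.5 mM, D3T 25 μM, α-tocopherol 50 μM, ascorbic acid 500 μM) for 48 h. Relative cell number from DNA-binding fluorescent dye; means ± SD, n = 4.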

[13] = molecular target: T2, Peroxisome proliferator-activated receptor delta (Homo sapiens, UniProt Q03181); assay: Competitive binding affinity to PPARbeta/delta (unknown origin) by TR-FRET assay
T2 sequence (Q03181 whole entry): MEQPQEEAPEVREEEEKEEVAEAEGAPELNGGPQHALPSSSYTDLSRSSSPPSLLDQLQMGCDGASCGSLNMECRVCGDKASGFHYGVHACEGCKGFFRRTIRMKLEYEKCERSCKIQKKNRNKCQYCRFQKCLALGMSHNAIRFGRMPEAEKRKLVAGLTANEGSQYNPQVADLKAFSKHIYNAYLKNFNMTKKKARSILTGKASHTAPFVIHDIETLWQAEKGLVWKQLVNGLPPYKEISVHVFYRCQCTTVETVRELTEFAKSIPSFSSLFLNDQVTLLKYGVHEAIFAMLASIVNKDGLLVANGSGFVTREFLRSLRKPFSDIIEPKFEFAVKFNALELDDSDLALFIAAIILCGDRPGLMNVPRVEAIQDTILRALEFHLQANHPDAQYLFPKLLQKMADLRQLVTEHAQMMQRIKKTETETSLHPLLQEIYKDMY

HT-29 [14] = assay: Induction of ROS generation in human HT-29 cells at 30 uM by CM-H2DCFDA staining-based fluorescence assay in presence of ascorbic acid; format: functional, cell-based; procedure, shortened: as §1
HT-29 [15] = assay: Increase in mitochondrial oxygen consumption in human HT-29 cells at 2 to 10 uM measured for 20 to 60 mins by time-resolved fluorescence assay; format: functional, cell-based
Procedure, shortened: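 HT-29 at 80 000 cells/well in phenol red-free DMEM/F-12 with oxygen-sensitive lifetime probe, compound added, wells sealed with mineral oil. Time-resolved fluorescence at 37 °C, 90 s intervals for 150 min. Lifetime slope over 20–60 min expressed relative to untreated cells; means ± SEM, n = 8.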

HT-29 [16] = assay: Induction of apoptosis in human HT-29 cells assessed as phosphatidylserine externalization at 20 uM after 48 hrs by annexin V-FLUOS/propidium iodide staining-based flow cytometry (reference value: 8%); format: functional

IC50 (HT-29 [7]): 600 nM
Ki [11]: 700 nM
Ki [13]: 5200 nM
SMILES: COc1c(CC=C(C)C)c(O)c(C(=O)O)c(CCc2ccccc2)c1CC=C(C)C
Activity (HT-29 [1]): Active
Activity (HT-29 [2]): Active
Activity (HT-29 [3]): Active
Activity (HT-29 [4]): Active
Activity (HT-29 [5]): 7%
fold change (FC) (HT-29 [6]): 3
Activity (HT-29 [8]): Active
Activity (HT-29 [9]): Active
Activity (HT-29 [10]): Active
Activity (HT-29 [12]): Active
Activity (HT-29 [14]): inactive
Activity (HT-29 [15]): Active
Activity (HT-29 [16]): 44%

Reference: ChEMBL document CHEMBL3779787, “Amorfrutin C Induces Apoptosis and Inhibits Proliferation in Colon Cancer Cells through Targeting Mitochondria” (J Nat Prod, 2016)
